ChEMBL document CHEMBL1121608, “Modification of the 5' position of purine nucleosides. 2. Synthesis and some cardiovascular properties of adenosine-5'-(N-substituted)carboxamides” (J Med Chem, 1980)

What was measured:
[1] = Lethal dose in mice after intraperitoneal administration; format: toxicity, organism-based; details: mouse, in vivo, ip
How it was run: (§1)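 Male and female mice, three per dose group, were given the compound by the stated route in increments of 0.5 log doses. The LD50 was estimated as an approximate value.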

[2] = Lethal dose in mice after peroral administration; format: toxicity, organism-based; details: mouse, in vivo, po; how it was run: as §1
Canis familiaris [3] = test: Total time in minutes elapsed from the initiation of the change until return to the pretest value of oxygen partial pressure in coronary sinus of anesthetized dog at intravenous dosage of 10 mg/kg; format: functional, Canis lupus familiaris
How it was run: (§2)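 Open-chest anesthetized dogs given compound by intravenous injection. Coronary sinus PO2 was monitored, and duration was the total time in minutes from the onset of the change until return to the pretest value.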

Canis familiaris [4] = test: Total time in minutes elapsed from the initiation of the change until return to the pretest value of heart rate in coronary sinus of anesthetized dog at intravenous dosage of 10 mg/kg; format: functional, Canis lupus familiaris
Canis familiaris [5] = test: Tested for the percent increase in aortic blood pressure (BP) in open chest anesthetized dog at intravenous dosage of 10.00 mg/kg; format: functional, Canis lupus familiaris, Artery
How it was run: (§3)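 Open-chest anesthetized dogs, compound given iv at the stated dose. Aortic blood pressure is reported as the change from the control (pre-dose) value. Other set-up follows the group's earlier cardiovascular protocol.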

Canis familiaris [6] = test: Tested for percent increase in coronary sinus partial pressure of oxygen (PO2) in open chest anesthetized dog at intravenous dosage of 10.00 mg/kg; format: functional, Canis lupus familiaris
Canis familiaris [7] = test: Total time in minutes elapsed from the initiation of the change until return to the pretest value of blood pressure in coronary sinus of anesthetized dog at intravenous dosage of 10 mg/kg; format: functional, Canis lupus familiaris
Canis familiaris [8] = test: Tested for percent increase in coronary sinus partial pressure of oxygen (PO2) in open chest anesthetized dog at intravenous dosage of 0.01 mg/kg; format: functional, Canis lupus familiaris
Canis familiaris [9] = test: Total time in minutes elapsed from the initiation of the change until return to the pretest value of blood pressure in coronary sinus of anesthetized dog at intravenous dosage of 0.01 mg/kg; format: functional, Canis lupus familiaris
Canis familiaris [10] = test: Tested for the percent increase in aortic blood pressure (BP) in open chest anesthetized dog at intravenous dosage of 0.01 mg/kg; format: functional, Canis lupus familiaris, Artery; how it was run: as §3
Canis familiaris [11] = test: Total time in minutes elapsed from the initiation of the change until return to the pretest value of heart rate in coronary sinus of anesthetized dog at intravenous dosage of 0.01 mg/kg; format: functional, Canis lupus familiaris
Canis familiaris [12] = test: Total time in minutes elapsed from the initiation of the change until return to the pretest value of oxygen partial pressure in coronary sinus of anesthetized dog at intravenous dosage of 0.01 mg/kg; format: functional, Canis lupus familiaris
Canis familiaris [13] = test: Total time in minutes elapsed from the initiation of the change until return to the pretest value of heart rate in coronary sinus of anesthetized dog at intravenous dosage of 0.1 mg/kg; format: functional, Canis lupus familiaris
Canis familiaris [14] = test: tested for the percent increase in heart rate (HR) in open chest anesthetized dog at intravenous dosage of 0.10 mg/kg; format: functional, Canis lupus familiaris; details: dose 0.1 mg/kg
Canis familiaris [15] = test: Total time in minutes elapsed from the initiation of the change until return to the pretest value of blood pressure in coronary sinus of anesthetized dog at intravenous dosage of 0.1 mg/kg; format: functional, Canis lupus familiaris
Canis familiaris [16] = test: Tested for the percent increase in aortic blood pressure (BP) in open chest anesthetized dog at intravenous dosage of 0.10 mg/kg; format: functional, Canis lupus familiaris, Artery; details: dose 0.1 mg/kg; how it was run: as §3
Canis familiaris [17] = test: Total time in minutes elapsed from the initiation of the change until return to the pretest value of oxygen partial pressure in coronary sinus of anesthetized dog at intravenous dosage of 0.1 mg/kg; format: functional, Canis lupus familiaris
Canis familiaris [18] = test: Tested for percent increase in coronary sinus partial pressure of oxygen (PO2) in open chest anesthetized dog at intravenous dosage of 0.10 mg/kg; format: functional, Canis lupus familiaris; details: dose 0.1 mg/kg
Canis familiaris [19] = test: Total time in minutes elapsed from the initiation of the change until return to the pretest value of oxygen partial pressure in coronary sinus of anesthetized dog at intravenous dosage of 1 mg/kg; format: functional, Canis lupus familiaris; how it was run: as §2
Canis familiaris [20] = test: Tested for the percent increase in aortic blood pressure (BP) in open chest anesthetized dog at intravenous dosage of 1.00 mg/kg; format: functional, Canis lupus familiaris, Artery; how it was run: as §3
Canis familiaris [21] = test: Total time in minutes elapsed from the initiation of the change until return to the pretest value of heart rate in coronary sinus of anesthetized dog at intravenous dosage of 1 mg/kg; format: functional, Canis lupus familiaris
Canis familiaris [22] = test: Tested for percent increase in coronary sinus partial pressure of oxygen (PO2) in open chest anesthetized dog at intravenous dosage of 1.00 mg/kg; format: functional, Canis lupus familiaris
Canis familiaris [23] = test: Total time in minutes elapsed from the initiation of the change until return to the pretest value of blood pressure in coronary sinus of anesthetized dog at intravenous dosage of 1 mg/kg; format: functional, Canis lupus familiaris

CC1(C)OC2[C@@H](C(=O)NC3CC3)O[C@@H](n3cnc4c(N)ncnc43)[C@H]2O1 (some centres undefined)
LD50 [1]: > 300 mg/kg | LD50 [2]: > 300 mg/kg | Duration (Canis familiaris [3]): 60 min | Duration (Canis familiaris [4]): 1 min | BP (Canis familiaris [5]): 26% | PO2 (Canis familiaris [6]): 9% | Duration (Canis familiaris [7]): 1 min

CC(=O)OC1[C@@H](C(=O)NC2CC2)O[C@@H](n2cnc3c(N)ncnc32)[C@H]1OC(C)=O (some centres undefined)
PO2 (Canis familiaris [8]): 67% | Duration (Canis familiaris [9]): 270 min | LD50 [1]: 5 mg/kg | LD50 [2]: 20 mg/kg | BP (Canis familiaris [10]): 31% | Duration (Canis familiaris [11]): 270 min | Duration (Canis familiaris [12]): 270 min

Nc1ncnc2c1ncn2[C@@H]1O[C@H](C(=O)NC2CCC2)[C@@H](O)[C@H]1O
PO2 (Canis familiaris [8]): 79% | Duration (Canis familiaris [9]): 90 min | LD50 [1]: 2 mg/kg | LD50 [2]: 5 mg/kg | Duration (Canis familiaris [11]): 48 min | Duration (Canis familiaris [12]): 90 min

Nc1ncnc2c1ncn2[C@@H]1O[C@H](C(=O)NC2CCCC2)[C@@H](O)[C@H]1O
Duration (Canis familiaris [13]): 120 min | LD50 [1]: 200 mg/kg | HR (Canis familiaris [14]): 25% | LD50 [2]: 200 mg/kg | Duration (Canis familiaris [15]): 120 min | BP (Canis familiaris [16]): 12% | Duration (Canis familiaris [17]): 120 min | PO2 (Canis familiaris [18]): 83%

Nc1ncnc2c1ncn2[C@@H]1O[C@H](C(=O)NC2CC2)[C@@H](O)[C@H]1O
PO2 (Canis familiaris [8]): 136% | Duration (Canis familiaris [9]): 150 min | LD50 [1]: 2 mg/kg | LD50 [2]: 5 mg/kg | Duration (Canis familiaris [11]): 150 min | Duration (Canis familiaris [12]): 150 min

CCNC(=O)[C@H]1O[C@@H](n2cnc3c(N)ncnc32)[C@@H](OC(C)=O)C1OC(C)=O (some centres undefined)
PO2 (Canis familiaris [8]): 52% | Duration (Canis familiaris [9]): 70 min | LD50 [1]: 2 mg/kg | LD50 [2]: 2 mg/kg | BP (Canis familiaris [10]): 12% | Duration (Canis familiaris [11]): 120 min | Duration (Canis familiaris [12]): 120 min

C=CCNC(=O)[C@H]1O[C@@H](n2cnc3c(N)ncnc32)[C@H]2OC(C)(C)OC12 (some centres undefined)
Duration (Canis familiaris [19]): 0 min | LD50 [1]: > 1000 mg/kg | LD50 [2]: > 1000 mg/kg | BP (Canis familiaris [20]): 14% | Duration (Canis familiaris [21]): 5 min | PO2 (Canis familiaris [22]): 0% | Duration (Canis familiaris [23]): 30 min

CCNC(=O)[C@H]1O[C@@H](n2cnc3c(N)ncnc32)[C@H]2OC(C)(C)OC12 (some centres undefined)
Duration (Canis familiaris [3]): 30 min | Duration (Canis familiaris [4]): 16 min | BP (Canis familiaris [5]): 0% | PO2 (Canis familiaris [6]): 27% | Duration (Canis familiaris [7]): 0 min

CC(C)NC(=O)[C@H]1OC(n2cnc3c(N)ncnc32)[C@H](O)[C@@H]1O (some centres undefined)
PO2 (Canis familiaris [8]): 43% | Duration (Canis familiaris [9]): 70 min | LD50 [1]: 5 mg/kg | LD50 [2]: 5 mg/kg | Duration (Canis familiaris [11]): 240 min | Duration (Canis familiaris [12]): 240 min

CCCCCCNC(=O)[C@H]1OC(n2cnc3c(N)ncnc32)[C@H](O)[C@@H]1O (some centres undefined)
Duration (Canis familiaris [19]): 40 min | LD50 [1]: 200 mg/kg | LD50 [2]: 500 mg/kg | BP (Canis familiaris [20]): 0% | Duration (Canis familiaris [21]): 6 min | PO2 (Canis familiaris [22]): 100% | Duration (Canis familiaris [23]): 0 min

C=C(C)CNC(=O)[C@H]1OC(n2cnc3c(N)ncnc32)[C@H](O)[C@@H]1O (some centres undefined)
Duration (Canis familiaris [13]): 60 min | LD50 [1]: 500 mg/kg | HR (Canis familiaris [14]): 19% | LD50 [2]: > 1000 mg/kg | Duration (Canis familiaris [15]): 15 min | BP (Canis familiaris [16]): 1% | Duration (Canis familiaris [17]): 60 min | PO2 (Canis familiaris [18]): 38%

Nc1ncnc2c1ncn2C1O[C@H](C(=O)Nc2ccc(F)cc2)[C@@H](O)[C@H]1O (some centres undefined)
LD50 [1]: 500 mg/kg | LD50 [2]: > 1000 mg/kg | Duration (Canis familiaris [3]): 20 min | Duration (Canis familiaris [4]): 0 min | BP (Canis familiaris [5]): 0% | PO2 (Canis familiaris [6]): 30% | Duration (Canis familiaris [7]): 0 min

CCCONC(=O)[C@H]1OC(n2cnc3c(N)ncnc32)[C@H](O)[C@@H]1O (some centres undefined)
Duration (Canis familiaris [13]): 3 min | LD50 [1]: 200 mg/kg | HR (Canis familiaris [14]): 6% | LD50 [2]: > 1000 mg/kg | Duration (Canis familiaris [15]): 13 min | BP (Canis familiaris [16]): 1% | Duration (Canis familiaris [17]): 60 min | PO2 (Canis familiaris [18]): 52%
